This is an account of results in PubChem BioAssay.

Molecules are shown by their SMILES. Active and inactive are the calls of the source.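 How the source made its calls, unless noted: active means Her2 level under about 52% in both replicate screens, with viability over 70% of control (limit read from the data); inconclusive means Her2 under the limit in one screen only, or viability under 70%; inactive means Her2 level above the set limit.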

Test [1] can be described thus: Her2 expression decrease, cell viability multiplex – SKBR3 breast tumor cells, AlphaScreen, ATP viability, primary screen (AID 461).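 On Her2 level: lower value means less Her2 protein in the cells.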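 On viability: percent of carrier control wells set as 100% viability.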 The note with it: SKBR3 Her2 protein level, 18-24 h, measured here: SKBR3 viability, ATP luminescence, at 10 µM.
The target of test [2] is Receptor tyrosine-protein kinase erbB-2 (Homo sapiens) (UniProt P04626). Described as above. The following applies: 18-24 h, at 10 µM, stronger effect = lower value.
Sequence of Receptor tyrosine-protein kinase erbB-2 (Homo sapiens) (P04626 whole entry, looked up): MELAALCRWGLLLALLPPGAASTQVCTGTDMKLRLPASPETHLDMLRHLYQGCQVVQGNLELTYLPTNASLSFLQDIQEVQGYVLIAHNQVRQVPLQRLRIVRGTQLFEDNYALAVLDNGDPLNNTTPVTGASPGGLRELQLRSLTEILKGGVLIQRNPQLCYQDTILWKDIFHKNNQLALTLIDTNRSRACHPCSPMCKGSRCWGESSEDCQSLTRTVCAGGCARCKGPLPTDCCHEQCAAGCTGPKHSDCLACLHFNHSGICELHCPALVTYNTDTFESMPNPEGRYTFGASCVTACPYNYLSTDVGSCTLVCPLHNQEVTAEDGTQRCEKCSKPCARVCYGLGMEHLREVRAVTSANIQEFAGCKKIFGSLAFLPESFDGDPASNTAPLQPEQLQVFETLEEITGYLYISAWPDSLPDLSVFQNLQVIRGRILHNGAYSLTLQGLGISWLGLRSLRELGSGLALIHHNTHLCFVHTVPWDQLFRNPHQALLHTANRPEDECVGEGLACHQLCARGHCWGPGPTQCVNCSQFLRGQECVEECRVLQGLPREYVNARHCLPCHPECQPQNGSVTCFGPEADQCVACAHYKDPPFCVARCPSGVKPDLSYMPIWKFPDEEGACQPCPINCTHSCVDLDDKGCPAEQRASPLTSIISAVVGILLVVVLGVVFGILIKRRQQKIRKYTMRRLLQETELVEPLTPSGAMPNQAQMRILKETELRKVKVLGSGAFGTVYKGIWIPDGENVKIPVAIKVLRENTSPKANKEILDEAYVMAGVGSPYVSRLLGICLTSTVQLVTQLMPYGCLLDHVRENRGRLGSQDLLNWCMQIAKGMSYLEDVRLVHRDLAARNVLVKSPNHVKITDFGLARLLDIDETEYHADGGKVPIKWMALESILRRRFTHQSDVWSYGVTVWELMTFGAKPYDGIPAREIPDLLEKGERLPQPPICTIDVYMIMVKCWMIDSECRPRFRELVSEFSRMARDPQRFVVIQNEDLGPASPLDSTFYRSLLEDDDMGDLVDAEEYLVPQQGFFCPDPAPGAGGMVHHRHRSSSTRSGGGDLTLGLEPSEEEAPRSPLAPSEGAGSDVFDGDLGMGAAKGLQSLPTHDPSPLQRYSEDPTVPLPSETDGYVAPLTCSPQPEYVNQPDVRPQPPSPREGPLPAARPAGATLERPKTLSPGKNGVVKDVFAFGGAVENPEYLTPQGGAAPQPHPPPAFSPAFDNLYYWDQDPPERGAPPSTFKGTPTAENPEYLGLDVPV
The nature of test [3]: reduced viability of SK-BR-3 breast cancer cells – cell-based, 24 h, human, pilot screen (AID 572;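 active means viability at or below 10% of carrier control in both of two separate runs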;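 further: compound exposure lasted between 18 and 24 h rather than exactly 24 h; 100% = carrier-treated control wells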). The note with it: SK-BR-3 viability, CellTiter-Glo luminescence, at 10 µM, stronger effect = lower value. For orientation: Cellular ATP, detected with luciferase, serves as a proxy for viable cell number.
Test [4] can be described thus: HUVEC growth inhibition – cell-based, human, primary screen (AID 575;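 active means viability at or below 30% in both replicate assays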;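 further: 100% = median of untreated cell wells with 0.1% DMSO on each plate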). The following applies: HUVEC proliferation, CellTiter-Glo luminescence, 72 h; at 10 µM; stronger effect = lower value. In a few lines: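 Material: primary human umbilical vein endothelial cells / Schedule: 72 h exposure, 37 °C, 5% CO2, 30 min RT equilibration / Signal: ATP-based CellTiter-Glo luminescent read / Read-out basis: percent of median DMSO-control luminescence / Control set: 32 DMSO-only cell-control wells (high), 32 MePR drug-control wells (low) per plate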

Test [5] can be described thus: H69AR cell proliferation blockers – human, duplicate replicates, primary screen (AID 580;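 active means viability at or under a set limit in both replicates, limit being median viability minus 3 SD, cut at about 48% in these data, passing the limit was not always enough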;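 further: 100% = mean luminescence of untreated wells and 0% = no signal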). The note with it: H69AR lung tumor cells viability, ATP luminescence, 72 h; at 10 µM; stronger effect = lower value.
Test [6] is described as follows: MRP1 drug-resistance reversers in H69AR cells – cell-based, doxorubicin co-treatment, pilot screen (AID 601;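 active means viability loss from added drug above about 55%, and viability with drug at most 40%, in both replicates, limit read from the data, passing the limit was not always enough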). The following applies: CellTiter-Glo, 72 h, at 10 µM; for differential viability (reversal): stronger effect = higher value.
A short description of test [7]: yeast transport mutant growth inhibition pilot in 384-well plates, post-Golgi transport modulator project (AID 636; in the data active means inhibition above about 31%). The following applies: absorbance 615 nm, about 18 h, stronger effect = higher value.
Test [8] can be described thus: growth suppression of yeast trafficking mutant, preliminary HTS, modulators of trafficking downstream of Golgi apparatus project, 1536-format plate, OD 615 nm (AID 637; in the data active means inhibition above about 30%). The following applies: yeast transport mutant growth, absorbance 615 nm, 18 h; stronger effect = higher value.
Setting [9] is: H69AR cells + 2 uM doxorubicin, measured here: viability with 2 uM doxorubicin, stronger effect = lower value.
Where [10] appears, read: H69AR cells, compound alone cytotoxicity.

`Cc1ccc(C)c(N2CCN(C(=O)C3CCN(S(=O)(=O)c4c(C)noc4C)CC3)CC2)c1`: the viability in test [1] is 104%; in test [3], 104% (inactive); in test [4], 74.8% (inactive); in test [5] it was 83.4% (inactive); in test [6] (setting [9]), 55.6%; in test [6] (setting [10]), 83.4%. For the same molecule, the Her2 level in test [2] was 72% (inactive). Besides, the differential viability (reversal) in test [6] (H69AR cells + 2 uM doxorubicin) is 27.8% (inactive). The inhibition is -2.89% (inactive) in test [7] and -3.97% (inactive) in test [8].

For the molecule `CCN(CC)S(=O)(=O)N1CCC(C(=O)NCC2COc3ccccc3O2)CC1` (stereo not given), the viability is 94% in test [1]; 94% (inactive) in test [3]; 109% (inactive) in test [4]; 97.3% (inactive) in test [5]; 107% in test [6] (setting [9]); 97.3% in test [6] (setting [10]). In addition, in test [2], the Her2 level was 114% (inactive). In addition, the differential viability (reversal) in test [6] (H69AR cells + 2 uM doxorubicin) was -9.32% (inactive). Moreover, the inhibition in test [7] is -0.79% (inactive); in test [8], 3.65% (inactive).

On to `O=C(Cn1nc(C(F)(F)F)c2c1CCCC2)NCCN1CCOCC1`, for which the viability is 110% in test [1]; 110% (inactive) in test [3]; 108% (inactive) in test [4]; 91.5% (inactive) in test [5]; 87.5% in test [6] (setting [9]); 91.5% in test [6] (setting [10]). In addition, in test [2], the Her2 level was 89% (inactive). The differential viability (reversal) in test [6] (H69AR cells + 2 uM doxorubicin) was 4.05% (inactive). For the same molecule, the figures for the inhibition in test [7] and in test [8] were -1.18% (inactive) and 3.93% (inactive), respectively.

For the molecule `O=C(Nc1ccccc1C(=O)NCC1CCCO1)c1ccco1` (stereo not given), the viability in test [1] is 110%; in test [3], 110% (inactive); in test [4], 97.9% (inactive); in test [5] it was 98.7% (inactive); in test [6] (setting [9]), 100%; in test [6] (setting [10]) it was 98.7%. Besides, the Her2 level in test [2] is 89% (inactive). Further, the differential viability (reversal) in test [6] (H69AR cells + 2 uM doxorubicin) is -1.63% (inactive). Besides, the figures for the inhibition in test [7] and in test [8] were -1.71% (inactive) and -5.71% (inactive), respectively.

With `CCOC(=O)C1=C(C)N=C2SC(C)C(=O)N2C1c1cccc(F)c1` (stereo not given), the viability in test [1] was 102%; in test [3] it was 102% (inactive); in test [4] it was 85.2% (inactive); in test [5], 87.5% (inactive); in test [6] (setting [9]), 86.7%; in test [6] (setting [10]), 87.5%. For the same molecule, in test [2], the Her2 level is 89.5% (inactive). For the same molecule, in test [6] (H69AR cells + 2 uM doxorubicin), the differential viability (reversal) was 0.855% (inactive). Also, the inhibition is -3.82% (inactive) in test [7] and 1.13% (inactive) in test [8].

On to `C/C(=C\c1cc(C(=O)O)c(C)o1)CO`, for which the viability is 102% in test [1]; 102% (inactive) in test [3]; 108% (inactive) in test [4]; 89.1% (inactive) in test [5]; 97.2% in test [6] (setting [9]); 89.1% in test [6] (setting [10]). The Her2 level in test [2] was 126% (inactive). In addition, in test [6] (H69AR cells + 2 uM doxorubicin), the differential viability (reversal) is -8.12% (inactive). Further, the results for the inhibition in test [7] and in test [8] were -5.13% (inactive) and -0.33% (inactive), respectively.

For the molecule `CCOC(=O)c1cc2cc(F)ccc2nc1C`, the viability in test [1] is 103%; in test [3], 103% (inactive); in test [4], 120% (inactive); in test [5], 108% (inactive); in test [6] (setting [9]), 87.1%; in test [6] (setting [10]) it was 108%. The Her2 level in test [2] was 112% (inactive). In test [6] (H69AR cells + 2 uM doxorubicin), the differential viability (reversal) was 20.9% (inactive). The results for the inhibition in test [7] and in test [8] were -0.93% (inactive) and -5.9% (inactive), respectively.

With `CC(C)c1cc(C(=O)NCc2ccco2)no1`, the viability in test [1] was 101%; in test [3] it was 101% (inactive); in test [4], 84.3% (inactive); in test [5], 80.4% (inactive); in test [6] (setting [9]) it was 74.5%; in test [6] (setting [10]), 80.4%. Also, the Her2 level in test [2] is 99.5% (inactive). Besides, the differential viability (reversal) in test [6] (H69AR cells + 2 uM doxorubicin) was 5.93% (inactive). Further, the inhibition in test [7] was 0.13% (inactive); in test [8] it was -2.83% (inactive).

As to `O=C(NCCN1CCOCC1)c1csc2c1CCCC2`, the viability is 97.5% in test [1]; 97.5% (inactive) in test [3]; 95% (inactive) in test [4]; 102% (inactive) in test [5]; 86% in test [6] (setting [9]); 102% in test [6] (setting [10]). Besides, the Her2 level in test [2] was 83% (inactive). Further, the differential viability (reversal) in test [6] (H69AR cells + 2 uM doxorubicin) was 16.4% (inactive). Besides, the inhibition in test [7] is -7.3% (inactive); in test [8], -1.83% (inactive).

As for `CC(C)Cn1c(N)c(C(=O)COC(=O)c2cc(-c3ccco3)nc3ccccc23)c(=O)n(C)c1=O`, the viability is 78.5% in test [1]; 78.5% (inactive) in test [3]; 66.8% (inactive) in test [4]; 89.3% (inactive) in test [5]; 91.1% in test [6] (setting [9]); 89.3% in test [6] (setting [10]). In addition, the Her2 level in test [2] was 80% (inactive). In addition, in test [6] (H69AR cells + 2 uM doxorubicin), the differential viability (reversal) was -1.72% (inactive). Further, the inhibition is -4.32% (inactive) in test [7] and -6.67% (inactive) in test [8].

Turning to `COc1ccccc1N1CCN(C(=O)c2oc3cc(C)c(C)cc3c2C)CC1`, the viability in test [1] is 117%; in test [3], 117% (inactive); in test [4], 82.4% (inactive); in test [5], 92.7% (inactive); in test [6] (setting [9]), 94.9%; in test [6] (setting [10]), 92.7%. In test [2], the Her2 level is 104% (inactive). For the same molecule, in test [6] (H69AR cells + 2 uM doxorubicin), the differential viability (reversal) is -2.22% (inactive). Moreover, the figures for the inhibition in test [7] and in test [8] were -1.18% (inactive) and -2.62% (inactive), respectively.

`O=S(=O)(c1ccc2nc(Cc3cccc(C(F)(F)F)c3)[nH]c2c1)N1CCOCC1`: the viability in test [1] is 104%; in test [3], 104% (inactive); in test [4], 67.9% (inactive); in test [5], 82.9% (inactive); in test [6] (setting [9]), 79.4%; in test [6] (setting [10]) it was 82.9%. In test [2], the Her2 level is 91% (inactive). Moreover, the differential viability (reversal) in test [6] (H69AR cells + 2 uM doxorubicin) was 3.53% (inactive). In addition, the inhibition in test [7] was -1.69% (inactive); in test [8] it was -0.16% (inactive).

With `COc1cccc(C(=O)NCc2nnc(SCC(=O)Nc3nccs3)n2-c2ccccc2)c1`, the viability is 101% in test [1]; 101% (inactive) in test [3]; 92.9% (inactive) in test [4]; 97.9% (inactive) in test [5]; 101% in test [6] (setting [9]); 97.9% in test [6] (setting [10]). In addition, in test [2], the Her2 level is 108% (inactive). For the same molecule, in test [6] (H69AR cells + 2 uM doxorubicin), the differential viability (reversal) was -3.27% (inactive). Moreover, the results for the inhibition in test [7] and in test [8] were -2.18% (inactive) and 1.17% (inactive), respectively.

For the molecule `O=C(COc1ccc(S(=O)(=O)NC2CCCCC2)cc1Cl)NCC1CCCO1` (stereo not given), the viability in test [1] is 88.5%; in test [3], 88.5% (inactive); in test [4] it was 98.6% (inactive); in test [5] it was 89.4% (inactive); in test [6] (setting [9]), 89%; in test [6] (setting [10]) it was 89.4%. In addition, the Her2 level in test [2] is 98% (inactive). Moreover, the differential viability (reversal) in test [6] (H69AR cells + 2 uM doxorubicin) was 0.36% (inactive). For the same molecule, the values for the inhibition in test [7] and in test [8] were -5.07% (inactive) and -7.78% (inactive), respectively.

By viability is commonly meant a read-out of living cells in per cent, often relative to untreated cells. Broadly, the inhibition is the drop in the measured response relative to a control, in per cent.
